Results as given in paper PMC5433042 (Chemical Science, 2014).

Columns and labels:
HeLa cells = assay: Resazurin cell viability assay, HeLa; type: cell-based, human
In short: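 HeLa cells are kept in DMEM with 5% FCS, penicillin/streptomycin, at 37 °C and 5% CO2. Cells are seeded in triplicate at 4 × 10^3 per well one day ahead, then exposed 48 h to increasing concentrations diluted in medium from 10 mg mL−1 DMSO stocks. Medium is then replaced with resazurin (0.2 mg mL−1 final) for 4 h at 37 °C, and resorufin fluorescence is read at ex 540/em 590 nm.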

[1] = test system: B. subtilis 1981 GFP-MinD; assay: GFP-MinD delocalization assay; type: cell-based, Bacillus subtilis; conditions: 8 μg mL^–1 (2× MIC), nisin 0.75 μg mL^–1; 15 minutes
B. subtilis 168 [2] = assay: BacLight membrane disruption assay; type: cell-based, Bacillus subtilis; conditions: 8 μg mL^–1 (2× MIC), nisin 0.75 μg mL^–1; 15 minutes
In short: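 B. subtilis 168 is grown in Belitzky minimal medium to early log phase and exposed for 15 min; untreated aliquot serves as control. Cells are stained 15 min with a 1:1 SYTO 9/propidium iodide mix (1 μL per mL cells), washed twice in 100 mM Tris/1 mM EDTA pH 7.5, then examined by fluorescence microscopy. Red or orange cells in the overlay indicate permeabilized membranes.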

B. subtilis 168 [3] = assay: Cell wall integrity assay; type: cell-based, Bacillus subtilis; conditions: 8 μg mL^–1 (2× MIC), nisin 0.75 μg mL^–1; 15 minutes

N.N.[Cl][Pt][Cl] [Cisplatin]
IC50 HeLa (HeLa cells; 48 h): 3.5 ± 0.9 μg mL^–1
IC50 (HeLa cells; read-out: IC50 HeLa, 48 h): 11.5 ± 2.9 µM

nisin (ITSISLCTPGCKTGALMGCNMKTATCHCSIHVSK; not fully specified; Lantibiotic nisin-A; UniProt P13068 24-57, looked up)
GFP-MinD localization (membrane depolarization) [1]: MinD delocalization
membrane permeabilization, BacLight staining (B. subtilis 168 [2]): red fluorescencing cells
cell wall integrity after acetic acid/methanol fixation (B. subtilis 168 [3]): membrane extrusions
